Non-standard residues stand in square brackets, D forms with d. Residues, ends and D or L forms follow the SMILES beside them. *: point of attachment. Desaminotyrosyl = O=C(CCc1ccc(O)cc1)*; NMeF = CN[C@@H](Cc1ccccc1)C(=O)O; Aib = CC(C)(N)C(=O)O; Ava = NCCCCC(=O)O; GABA = NCCCC(=O)O; βAla = NCCC(=O)O; Sar = CNCC(=O)O
What was measured:
Type in all cases: functional, Mus musculus
[1] = Proliferative activity in osteoblastic MC3T3 E1 cell culture relative to OGP(10-14)
In short: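 MC3T3 E1 osteoblastic cells were seeded at 2 × 10⁴ cells/well in RMEM with 10% FCS at 37 °C in CO₂/air. After 46 h in serum, they were washed, kept serum-free for 2 h, then switched to RMEM with 4% fatty-acid-free BSA, with or without peptide. The peptide was freshly dissolved at 10^-6 M, diluted, and preincubated for 30 min at 37 °C. The final concentration was 10^-13 M unless otherwise specified, with some dose-response runs.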

[2] = (§1) Proliferative activity in fibroblastic […] cell culture relative to OGP(10-14)
In short: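 Mouse NIH 3T3 fibroblasts from confluent cultures were seeded at 2 × 10⁴ cells/well in RMEM with 10% FCS at 37 °C in CO₂/air for 46 h, then washed and held serum-free for 2 h. Medium was then replaced with RMEM containing 4% fatty-acid-free BSA, with or without peptide. The peptide was dissolved at 10^-6 M, diluted, and pre-warmed for 30 min at 37 °C. The final concentration was 10^-11 M unless otherwise stated.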

NIH3T3 = assay: as §1
In short: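 NIH 3T3 fibroblasts from confluent cultures in RMEM with 10% FCS, seeded at 2 × 10⁴ cells/well, 37 °C in CO₂/air. They were kept 46 h in FCS medium, then 2 h serum-free. Medium was switched to 4% fatty-acid-free BSA RMEM ± peptide, 10^-11 M final, preincubated 30 min at 37 °C. Read-out was cell number in triplicate wells, converted to treated/control ratio against OGP(10-14) reference.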

Row | Molecule | Relative potency [1] | Relative potency [2] | Relative potency (NIH3T3)
1 | O=C1CNC(=O)[C@H](Cc2ccccc2)NC(=O)CNC(=O)[C@H](Cc2ccc(O)cc2)N1 (cyclo(FGYG)) | 0.35 | 0.43 | –
2 | O=C1CNC(=O)CNC(=O)[C@H](Cc2ccccc2)NC(=O)CNC(=O)[C@H](Cc2ccc(O)cc2)NC(=O)CN1 (cyclo(FGGGYG)) | 0.26 | 0.2 | –
3 | O=C(O)CNCCNC(=O)[C@H](Cc1ccccc1)NC(=O)CNC(=O)CCc1ccc(O)cc1 | 0.78 | 0.8 | –
4 | O=C(O)CNC(=O)CNC(=O)[C@H](Cc1ccccc1)NC(=O)CNCCCc1ccc(O)cc1 | 0.81 | 0.79 | –
5 | H-GGFGY-OH | 0.71 | 0.82 | –
6 | CN(CC(=O)O)C(=O)CNC(=O)[C@H](Cc1ccccc1)NC(=O)CNC(=O)CCc1ccc(O)cc1 (Desaminotyrosyl-GFG[Sar]-OH) | 0.16 | 0.14 | –
7 | CC1(C)NC(=O)[C@H](Cc2ccc(O)cc2)NC(=O)CNC(=O)CNC(=O)[C@H](Cc2ccccc2)NC1=O (cyclo([Aib]FGGY)) | 0.19 | 0.31 | –
8 | O=C1CNC(=O)CNC(=O)[C@H](Cc2ccccc2)NC(=O)CNC(=O)[C@H](Cc2ccc(O)cc2)NC(=O)CCN1 (cyclo(FGG[βAla]YG)) | 0.36 | 0.37 | –
9 | O=C1CNC(=O)[C@@H](Cc2ccc(O)cc2)NC(=O)CNC(=O)[C@@H](Cc2ccccc2)NC(=O)CN1 | 1.03 | 1.16 | –
10 | H-YGFGG-OH | 1 | – | 1
11 | O=C1CNC(=O)[C@H](Cc2ccccc2)NC(=O)CNC(=O)[C@H](Cc2ccc(O)cc2)NC(=O)CN1 | 0.79 | 1.12 | –
12 | O=C(O)C[C@@H]1NC(=O)CNC(=O)[C@H](Cc2ccccc2)NC(=O)CNC(=O)[C@H](Cc2ccc(O)cc2)NC1=O (cyclo(DYGFG)) | 0.14 | 0.11 | –
13 | CN(C(=O)CNC(=O)CCc1ccc(O)cc1)[C@@H](Cc1ccccc1)C(=O)NCC(=O)NCC(=O)O (Desaminotyrosyl-G[NMeF]GG-OH) | 0.52 | 0.67 | –
14 | CN(CC(=O)NCC(=O)O)C(=O)[C@H](Cc1ccccc1)NC(=O)CNC(=O)CCc1ccc(O)cc1 (Desaminotyrosyl-GF[Sar]G-OH) | 0.15 | 0.11 | –
15 | O=C(O)CNC(=O)CNC[C@H](Cc1ccccc1)NC(=O)CNC(=O)CCc1ccc(O)cc1 | 0.7 | 0.88 | –
16 | O=C1CNC(=O)[C@H](Cc2ccccc2)NC(=O)[C@@H]2CCCN2C(=O)[C@H](Cc2ccc(O)cc2)NC(=O)CN1 (cyclo(FGGYP)) | 0.99 | 0.9 | –
17 | O=C1CNC(=O)[C@H](Cc2ccc(O)cc2)NC(=O)CNC(=O)[C@H](Cc2ccccc2)NC(=O)CN1 | 0.95 | 1.02 | –
18 | O=C1CNC(=O)CNC(=O)[C@H](Cc2ccccc2)NC(=O)CNC(=O)[C@H](Cc2ccc(O)cc2)NC(=O)CCCCN1 (cyclo([Ava]YGFGG)) | 0.14 | 0.18 | –
19 | H-YPFGG-OH | 0.89 | 0.96 | –
20 | O=C1CNC(=O)[C@@H](Cc2ccccc2)NC(=O)CNC(=O)[C@@H](Cc2ccc(O)cc2)NC(=O)CN1 | 0.69 | 0.84 | –
21 | O=C1CNC(=O)CNC(=O)[C@H](Cc2ccccc2)NC(=O)CNC(=O)[C@H](Cc2ccc(O)cc2)NC(=O)CCCN1 (cyclo(FGG[GABA]YG)) | 0.2 | 0.22 | –
22 | CN(CC(=O)N[C@@H](Cc1ccccc1)C(=O)NCC(=O)NCC(=O)O)C(=O)CCc1ccc(O)cc1 (Desaminotyrosyl-[Sar]FGG-OH) | 0.31 | 0.39 | –
23 | O=C(O)CNC(=O)CNC(=O)[C@H](Cc1ccccc1)NCCNC(=O)CCc1ccc(O)cc1 | 0.61 | 0.67 | –
24 | N[C@H](CNCC(=O)N[C@@H](Cc1ccccc1)C(=O)NCC(=O)NCC(=O)O)Cc1ccc(O)cc1 | 0.92 | 0.87 | –
25 | O=C(O)CCCCNC(=O)[C@H](Cc1ccccc1)NC(=O)CNC(=O)CCc1ccc(O)cc1 | 0.78 | 0.88 | –
